Measurements reported in article PMC8556345 (Cell, 2021).
Where no end group is shown, it is not given here.

Columns and labels:
ACx VIP cells [1] = experiment: whole-cell current-clamp, membrane potential, ACx VIP cells; assay type: cell-based, mouse
ACx SST cells [2] = experiment: whole-cell current-clamp, membrane potential, ACx SST cells; assay type: cell-based, mouse; details: ACx (and M1), compared to VIP cells
ACx PVALB cells [3] = experiment: whole-cell current-clamp, membrane potential, ACx PVALB cells; assay type: cell-based, mouse
[4] = system: ACx pyramidal (Pyr) cells; experiment: whole-cell current-clamp, membrane potential, ACx pyramidal cells; assay type: cell-based, mouse; details: ACx (and M1), compared to VIP cells
[5] = system: motor cortex (M1) VIP cells; experiment: whole-cell current-clamp, membrane potential, motor cortex VIP cells; assay type: cell-based, mouse; details: CPP, gabazine
motor cortex SST cells [6] = experiment: whole-cell current-clamp, membrane potential, motor cortex SST cells; assay type: cell-based, mouse; details: GRP; bath with NBQX, CPP, gabazine, CGP and TTX; 10 cells
motor cortex PVALB cells [7] = experiment: whole-cell current-clamp, membrane potential, motor cortex PVALB cells; assay type: cell-based, mouse; details: GRP; bath with NBQX, CPP, gabazine, CGP and TTX; 15 cells
[8] = system: motor cortex pyramidal cells; experiment: whole-cell current-clamp, membrane potential, motor cortex pyramidal cells; assay type: cell-based, mouse; details: GRP; bath with NBQX, CPP, gabazine, CGP and TTX; 10 cells
L3/4 ACx VIP cells = experiment: spike probability of VIP cells upon optogenetic stimulation of thalamic inputs; assay type: cell-based, mouse
Method in brief: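 L3/4 auditory cortex VIP cells, identified by EGFP in Vip-EGFP or Vip-IRES-Cre x H2B-EGFP mice, were recorded whole-cell in current clamp with low-Cl⁻ K⁺-based solution at 30-32°C. Thalamic inputs were stimulated with 1 s bursts of 5 ms light pulses at 20 Hz every 20 s. […] Spontaneous and evoked spikes were counted.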

[9] = system: auditory cortex VIP cells; experiment: GCaMP acute slice Ca2+ imaging, ACx VIP cells; assay type: cell-based, mouse
ACx SST cells [10] = experiment: IPSC frequency, ACx SST cells; assay type: cell-based, mouse; details: GRP bath, NBQX and CPP, TTX-sensitive; n=10
ACx PVALB cells [11] = experiment: IPSC frequency, ACx PVALB cells; assay type: cell-based, mouse; details: GRP bath, NBQX and CPP, TTX-sensitive; n=10
ACx Pyr cells = experiment: IPSC frequency, ACx Pyr cells; assay type: cell-based, mouse; details: GRP bath, NBQX and CPP
Method in brief: (§1)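 Whole-cell voltage clamp at −70 mV in acute coronal slices at 30-32°C, with 3-4 MΩ pipettes. The pipette held K⁺-based high-Cl⁻ solution (127.5 mM KCl, pH 7.3), and the bath held NBQX and CPP at 10 μM each.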

motor cortex SST cells [12] = experiment: IPSC frequency, motor cortex SST cells; assay type: cell-based, mouse; details: GRP bath, NBQX and CPP
Method in brief: as §1

motor cortex PVALB cells [13] = experiment: IPSC frequency, motor cortex PVALB cells; assay type: cell-based, mouse; details: GRP bath, NBQX and CPP
Method in brief: as §1

ACx PVALB cells [14] = experiment: EPSC frequency, ACx PVALB cells; assay type: cell-based, mouse; details: GRP bath, gabazine; n = 10
Method in brief: (§2)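 Acute coronal slices were incubated in oxygenated Ringer's at 32°C for ~15 min, then held at RT. SST and PVALB cells were identified in Sst-EGFP or Pvalb-EGFP mice. Whole-cell recordings were made at 30-32°C, voltage-clamped at −70 mV, with K⁺-gluconate low-Cl⁻ pipette solution and 10 μM gabazine.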

ACx SST cells [15] = experiment: EPSC frequency, ACx SST cells; assay type: cell-based, mouse; details: GRP bath, gabazine; n = 11
Method in brief: as §2

M1 PVALB cells = experiment: EPSC frequency, M1 PVALB cells; assay type: cell-based, mouse; details: GRP bath, gabazine; n = 10
Method in brief: as §2

M1 SST cells = experiment: EPSC frequency, M1 SST cells; assay type: cell-based, mouse; details: GRP bath, gabazine; n = 9
Method in brief: as §2

SST cells = experiment: EPSC frequency, SST cells, ACx and M1 together; assay type: cell-based, mouse; details: GRP bath
Method in brief: as §2

[16] = system: Vip+ and glutamatergic cells, motor cortex; experiment: immediate early gene; assay type: in vivo, mouse
Method in brief: (§3)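 Brains were frozen 45 min later for Fos and Npas4 FISH. Expression was the cell area covered by label, in manually drawn ROIs across all layers, 2-3 slices per mouse. Right-hemisphere values were normalized to the left-hemisphere mean per cell type.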

[17] = system: Sst+ and Pvalb+ cells, motor cortex; experiment: immediate early gene; assay type: in vivo, mouse
Method in brief: as §3

ACx VIP cells [18] = experiment: in vivo fiber photometry of GCaMP in ACx VIP cells, cannula infusion; set-up: species or system mouse; details: 2 μl, 300 μM GRP and TAMRA-GRP, 100 nl/min into visual cortex; n = 3 (grpLight1.2) and 8 (GCaMP) mice
Method in brief: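 Decay was corrected by an exponential fit to trace minima (5000-point sliding window). Autofluorescence measured in fluorophore-free implanted mice was subtracted, and GCaMP was normalized to mean mBeRFP fluorescence.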

[19] = system: grpLight (GRPR/cpGFP sensor); experiment: grpLight GRP sensor characterization; assay type: cell-based, human
GRP receptor (GRPR) [20] = details: ref Kroog et al., 1995; cited from earlier work
grpLight in ACx = experiment: in vivo dual-color photometry of grpLight and TAMRA-GRP, diffusion in cortex; set-up: species or system mouse; details: infusion into distant cortical area
[21] = TAMRA-GRP imaging in acute brain slices, flow-in delay; set-up: species or system mouse; details: 300 nM, bath
Method in brief: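 Non-fluorescent acute brain slices were imaged through a 650/100 nm emission filter. […] Arrival in the bath was defined as the first time point at which fluorescence rose 2 SD above baseline.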

GRP receptor (GRPR) [22] = experiment: binding to GRP receptor; details: statement in method; no data shown
[23] = 300 nM GRP, male mice, NBQX, CGP
[24] = 1372 responding VIP cells, male auditory cortex, GRP bath

VSTGAGGGTVLAKMYPRGSHWAVGHLM-NH2 [GRP, gastrin-releasing peptide]
depolarization in female compared to male mice (ACx VIP cells [1]; 300 nM GRP): non-significantly larger depolarization compared to male mice | mean depolarization, female mice (ACx VIP cells [1]; 300 nM GRP, bath NBQX, CPP, gabazine, CGP and TTX, mean ± SEM, 10 cells (Fig. S3C)): 8.62 ±1.11 mV | duration of burst-like firing activity (ACx VIP cells [1]; 300 nM for 2 min, male mice): > 1 min | neurons with long-lasting burst-like firing activity (ACx VIP cells [1]; 300 nM for 2 min, male mice): 3 out of 10 | VIP cells that depolarize upon GRP bath application (ACx VIP cells [1]; 300 nM for 2 min, male mice, acute slices, 30-32°C): 7 out of 10 | dependence of depolarization on concentration (ACx VIP cells [1]; Fig. 3C, 6-10 cells per group): concentration-dependent | GRP-evoked depolarization, SST cells (ACx SST cells [2]): significantly smaller than in VIP cells | GRP-evoked depolarization, PVALB cells (ACx PVALB cells [3]; ACx (and M1), compared to VIP cells): significantly smaller than in VIP cells | PVALB cell depolarization vs control recordings without GRP (ACx PVALB cells [3]; Fig. S3D): No significant difference | GRP-evoked depolarization, Pyr cells [4]: significantly smaller than in VIP cells | M1 VIP neurons with burst-like activity [5, 23]: 3 out of 10 | VIP cells in M1 that depolarized [5, 23]: 9 out of 10 | depolarization, motor cortex VIP ([5]; GRP, bath with NBQX, CGP and TTX, 6 cells): 9.38 ± 1.28 mV | depolarization, motor cortex SST (motor cortex SST cells [6]): 1.39 ± 0.74 mV | depolarization, motor cortex PVALB (motor cortex PVALB cells [7]): 1.78 ± 0.45 mV | depolarization, motor cortex pyramidal [8]: 0.56 ± 0.49 mV | average spontaneous spike rate prior to stimulation, after GRP (L3/4 ACx VIP cells; 0 ± 0 Hz before GRP, n = 5 cells): 0.09 ± 0.08 Hz | average evoked spike probability after GRP (L3/4 ACx VIP cells; 300 nM GRP bath for 2 min, 14 ± 9% before GRP, 5 ms pulses at 20 Hz, n = 5 cells): 52 ± 16% | effect on spontaneous spike rate prior to stimulation onset (L3/4 ACx VIP cells; GRP bath): without increasing spontaneous spike rate | effect on evoked spike probability (L3/4 ACx VIP cells; optogenetic stimulation of thalamo-cortical afferents): significantly increased the evoked spike probability | GCaMP peak latency [9, 24]: 156.9 ± 1.5 s | GCaMP response start [9, 24]: 99.4 ± 0.9 s | lowest concentration that increased GCaMP fluorescence in most VIP cells ([9]; ACx of male and female mice and M1, bath application): 3 nM | cells with Ca2+ oscillations with TTX ([9]; GRP, with TTX): 14% | VIP cells with phasic (oscillatory) GCaMP fluctuations ([9]; GRP, without TTX, NBQX, CPP, gabazine, CGP): 26% | GCaMP fluorescence change ΔF/FKCl, female ([9]; median (IQR), female auditory cortex, 580 cells in 14 slices, 300 nM GRP, 2 min, 32°C): 11.8 (15.6) % ΔF/FKCl | latency of Ca2+ increases after TAMRA-GRP levels increased ([9]; start GCaMP vs start TAMRA-GRP): 12 s | SST cells with increased IPSC frequency (ACx SST cells [10]): 60% | PVALB cells with increased IPSC frequency (ACx PVALB cells [11]): 40% | Pyr cells with increased IPSC frequency (ACx Pyr cells): 1 out of 10 | SST cells with increased IPSC frequency, M1 (motor cortex SST cells [12]): 4 out of 10 | mean increase in IPSC frequency, M1 SST (motor cortex SST cells [12]; n = 10): 13.28 ± 5.97 Hz | PVALB cells with increased IPSC frequency, M1 (motor cortex PVALB cells [13]): 3 out of 10 | mean increase in IPSC frequency, M1 PVALB (motor cortex PVALB cells [13]; n = 10): 4.59 ± 2.00 Hz | mean increase in EPSC frequency, ACx PVALB (ACx PVALB cells [14]): 1.95 ± 1.43 Hz | mean increase in EPSC frequency, ACx SST (ACx SST cells [15]): 1.86 ± 1.15 Hz | mean increase in EPSC frequency, M1 PVALB (M1 PVALB cells): 0.69 ± 0.80 Hz | mean increase in EPSC frequency, M1 SST (M1 SST cells): 1.61 ± 0.97 Hz | effect on EPSC frequency (SST cells; SST and PVALB cells): hardly affected | SST cells with increased EPSC frequency (SST cells; gabazine): 2 out of 20 | Npas4 expression in Vip-IRES-Cre;Grpr fl/y mice ([16]; 3 μM GRP into M1, vs control mice): significantly smaller | Npas4 expression, Vip+ and glutamatergic cells ([16]; 3 μM GRP into right M1): significantly increased expression | Fos expression ipsilateral to injection, Vip+ and glutamatergic cells ([16]; 200 nl of 3 μM GRP into right M1, anaesthetized mice, FISH at 45 min): strong increase in Fos | Npas4 expression, Sst+ and Pvalb+ cells ([17]; 3 μM GRP into right M1): but not Sst^+ and Pvalb^+ cells | Fos expression, Sst+ and Pvalb+ cells ([17]; 200 nl of 3 μM GRP into right M1): without changes in expression | onset of functional effect on VIP cell Ca2+ vs grpLight detection (ACx VIP cells [18]): functional effects on these cells in vivo well before photometric detection of changes in grpLight fluorescence | concentrations detectable by grpLight [19]: nanomolar concentrations | binding to GRPR (GRP receptor (GRPR) [20]): high affinity and selectivity

VSTGAGGGTVLAKMYPRGSHWAVGHLM-NH2 [TAMRA-GRP]
grpLight fluorescence change in ACx following infusion (grpLight in ACx): long-lasting increases minutes after the start of GRP infusion | TAMRA-GRP fluorescence peak latency, range ([21]; 3 slices, range): 156.4 to 162.8 s | TAMRA-GRP fluorescence response start, range ([21]; 3 slices, range): 79 to 95 s | TAMRA-GRP fluorescence peak latency ([21]; mean of 3 slices): 160.3 s | TAMRA-GRP fluorescence response start ([21]; mean of 3 slices): 87.4 s | efficiency as GRPR ligand (GRP receptor (GRPR) [22]): very inefficient GRPR ligand
